Here are results for four molecules from ChEMBL document CHEMBL2062449, “Eco-friendly synthesis and biological evaluation of substituted pyrano[2,3-c]pyrazoles” (Bioorg Med Chem Lett, 2012).

≈ marks a conversion by molar mass, not a printed value.

A word on the MIC: it is the least concentration at which growth counts as inhibited. Read a low MIC as greater potency. Usually inhibition stands for the percentage by which the read-out fell short of the control. One may read the IC50 as the midpoint of a concentration-inhibition curve.

Assay [1] has as its system Staphylococcus aureus. The assay is described as follows: Antibacterial activity against Staphylococcus aureus at […] after 24 hrs by agar diffusion method. The assay is classed as functional. Summed up:
(§1)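 Single-concentration antibacterial screen at 100 μg/50 μL per test against the standard bacterial strains.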
In general terms: Agar diffusion results depend on both activity and mobility in agar.

Assay [2] concerns Bacillus subtilis. As to the kind of experiment: Antibacterial activity against Bacillus subtilis at […] after 24 hrs by agar diffusion method. The assay is classed as functional. Summed up: as §1
Assay [3] concerns Escherichia coli. As to the kind of experiment: Antibacterial activity against Escherichia coli at […] after 24 hrs by agar diffusion method. The assay is classed as functional. A digest of the protocol: as §1
The test system of assay [4] is Pseudomonas aeruginosa. As to the kind of experiment: Antibacterial activity against Pseudomonas aeruginosa at 100 ug/[…] after 24 hrs by agar diffusion method. The class given is functional. A digest of the protocol: as §1
Assay [5] has as its system Staphylococcus aureus. As to the kind of experiment: Antibacterial activity against Staphylococcus aureus after 18 to 24 hrs by broth microdilution method. The class given is functional.
Assay [6] relates to Bacillus subtilis. The assay is described as follows: Antibacterial activity against Bacillus subtilis after 18 to 24 hrs by broth microdilution method. The assay is classed as functional.
Assay [7] has as its system Escherichia coli. The assay is described as follows: Antibacterial activity against Escherichia coli after 18 to 24 hrs by broth microdilution method. The assay is classed as functional. (In general: In broth dilution the organism is exposed to a series of concentrations in liquid medium.)
Assay [8] deals with Pseudomonas aeruginosa. As to the kind of experiment: Antibacterial activity against Pseudomonas aeruginosa after 18 to 24 hrs by broth microdilution method. The assay is classed as functional.
Assay [9] deals with Rattus norvegicus. The assay is described as follows: Antiinflammatory activity in Wistar rat assessed as protection against carrageenan-induced paw edema at 100 mg/kg, po administered 1 hr before carrageenan challenge measured after 30 mins. The class given is functional. A general note: In the carrageenan paw model, swelling and tenderness develop within hours.
Assay [10] relates to Rattus norvegicus. As to the kind of experiment: Antiinflammatory activity in Wistar rat assessed as protection against carrageenan-induced paw edema at 100 mg/kg, po administered 1 hr before carrageenan challenge measured after 1 hr. The class given is functional.
Assay [11] concerns Rattus norvegicus. The assay is described as follows: Antiinflammatory activity in Wistar rat assessed as protection against carrageenan-induced paw edema at 100 mg/kg, po administered 1 hr before carrageenan challenge measured after 2 hrs. The class given is functional.
Assay [12] concerns Rattus norvegicus. As to the kind of experiment: Antiinflammatory activity in Wistar rat assessed as protection against carrageenan-induced paw edema at 100 mg/kg, po administered 1 hr before carrageenan challenge measured after 3 hrs. The class given is functional.
Assay [13] deals with Rattus norvegicus. As to the kind of experiment: Antiinflammatory activity in Wistar rat assessed as protection against carrageenan-induced paw edema at 100 mg/kg, po administered 1 hr before carrageenan challenge measured after 4 hrs. The assay is classed as functional.
Assay [14] has as its system MCF7. As to the kind of experiment: Cytotoxicity against estrogen receptor-positive human MCF7 cells assessed as inhibition of cell proliferation at 1 ug/ml after 24 hrs by MTT assay. The class given is functional. The settings on record: MCF7, 24 h. A digest of the protocol: (§2)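 MTT assay on MCF-7 human breast cancer cells, Taxol as reference; percentage inhibition of cell proliferation read at graded concentrations from 0.1 to 50 μg/mL (typically five or six levels per compound); IC50 in μg/mL derived from the inhibition series.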

Assay [15] has as its system MCF7. As to the kind of experiment: Cytotoxicity against estrogen receptor-positive human MCF7 cells assessed as inhibition of cell proliferation at 5 ug/ml after 24 hrs by MTT assay. The assay is classed as functional. The settings on record: MCF7, 24 h. Summed up:
as §2

For assay [16], the system named is MCF7. The assay is described as follows: Cytotoxicity against estrogen receptor-positive human MCF7 cells assessed as inhibition of cell proliferation at 2 ug/ml after 24 hrs by MTT assay. The class given is functional. The settings on record: MCF7, 24 h. A digest of the protocol:
as §2

In assay [17] the test system is MCF7. The assay is described as follows: Cytotoxicity against estrogen receptor-positive human MCF7 cells assessed as inhibition of cell proliferation at 3 ug/ml after 24 hrs by MTT assay. The assay is classed as functional. Particulars: MCF7, 24 h. Summed up:
as §2

Assay [18] has as its system MCF7. The assay is described as follows: Cytotoxicity against estrogen receptor-positive human MCF7 cells assessed as inhibition of cell proliferation at 4 ug/ml after 24 hrs by MTT assay. The class given is functional. The settings on record: MCF7, 24 h. A digest of the protocol: as §2
In assay [19] the test system is MCF7. As to the kind of experiment: Cytotoxicity against estrogen receptor-positive human MCF7 cells assessed as inhibition of cell proliferation after 24 hrs by MTT assay. Particulars: Homo sapiens, MCF7, 24 h; read-out: IC50. The assay is classed as functional, cell-based. A digest of the protocol:
as §2

The subject of assay [20] is MCF7. The assay is described as follows: Cytotoxicity against estrogen receptor-positive human MCF7 cells assessed as inhibition of cell proliferation at 0.5 ug/ml after 24 hrs by MTT assay. The class given is functional. The settings on record: MCF7, 24 h. A digest of the protocol: as §2
For assay [21], the system named is MCF7. The assay is described as follows: Cytotoxicity against estrogen receptor-positive human MCF7 cells assessed as inhibition of cell proliferation at 6 ug/ml after 24 hrs by MTT assay. The assay is classed as functional. The settings on record: MCF7, 24 h. A digest of the protocol:
as §2

Assay [22] has as its system MCF7. The assay is described as follows: Cytotoxicity against estrogen receptor-positive human MCF7 cells assessed as inhibition of cell proliferation at 8 ug/ml after 24 hrs by MTT assay. Particulars: MCF7, 24 h. The class given is functional. A digest of the protocol:
as §2

Assay [23] concerns MCF7. As to the kind of experiment: Cytotoxicity against estrogen receptor-positive human MCF7 cells assessed as inhibition of cell proliferation at 0.1 ug/ml after 24 hrs by MTT assay. The assay is classed as functional. The settings on record: MCF7, 24 h. Summed up: as §2
Assay [24] deals with MCF7. The assay is described as follows: Cytotoxicity against estrogen receptor-positive human MCF7 cells assessed as inhibition of cell proliferation at 0.25 ug/ml after 24 hrs by MTT assay. The class given is functional. The settings on record: MCF7, 24 h. Summed up:
as §2

The test system of assay [25] is MCF7. The assay is described as follows: Cytotoxicity against estrogen receptor-positive human MCF7 cells assessed as inhibition of cell proliferation at 2.5 ug/ml after 24 hrs by MTT assay. The settings on record: MCF7, 24 h. The assay is classed as functional. A digest of the protocol:
as §2

For assay [26], the system named is MCF7. As to the kind of experiment: Cytotoxicity against estrogen receptor-positive human MCF7 cells assessed as inhibition of cell proliferation at 10 ug/ml after 24 hrs by MTT assay. The class given is functional. The settings on record: MCF7, 24 h. A digest of the protocol: as §2
For assay [27], the system named is MCF7. As to the kind of experiment: Cytotoxicity against estrogen receptor-positive human MCF7 cells assessed as inhibition of cell proliferation at 25 ug/ml after 24 hrs by MTT assay. The assay is classed as functional. Particulars: MCF7, 24 h. Summed up: as §2
For assay [28], the system named is MCF7. As to the kind of experiment: Cytotoxicity against estrogen receptor-positive human MCF7 cells assessed as inhibition of cell proliferation at 50 ug/ml after 24 hrs by MTT assay. The assay is classed as functional. The settings on record: MCF7, 24 h. Summed up: as §2

For the molecule `Cc1n[nH]c2c1C(c1cccs1)C(C#N)=C(N)O2` (centres undefined), the “inhibition zone (IZ)” value in assay [1] amounted to 15 mm; in assay [2] it was 18 mm; in assay [3], 20 mm; in [4], 14 mm. Also, the MIC in assay [5], in assay [6], in assay [7] and in assay [8] was 3.12 µg/mL (≈ 12.1 µM) throughout. The Activity turned out to be 23.5% in assay [9]; 38.8% in assay [10]; 50.8% in assay [11]; 64.5% in assay [12]; 51.6% in [13]. Besides, the inhibition at 1 µg/mL in assay [14] amounted to 0.28%. Further, the inhibition at 5 µg/mL in [15] was determined as 61.7%. Further, in [16], the inhibition at 2 µg/mL turned out to be 19.1%. Moreover, in [17], the inhibition at 3 µg/mL is 22%. For the same molecule, the inhibition at 4 µg/mL in assay [18] was 41.8%. Moreover, the concentration for half-maximal inhibition (IC50) in assay [19] is 4.44 µg/mL (≈ 17.2 µM).

Turning to `CC1=NN=C2OC(N)=C(C#N)C(c3ccc(Oc4nc(Cl)c(Cl)cc4Cl)cc3)C12` (centres undefined), the “inhibition zone (IZ)” value in assay [1] turned out to be 15 mm; in assay [2] it was 20 mm; in assay [3], 22 mm; in assay [4], 14 mm. Further, the minimal inhibitory concentration (MIC) in assay [5] is 3.12 µg/mL (≈ 6.96 µM); in assay [6] it was 6.25 µg/mL (≈ 13.9 µM); in [7], 1.56 µg/mL (≈ 3.48 µM); in [8] it was 3.12 µg/mL (≈ 6.96 µM). Also, the Activity in assay [9] turned out to be 29.4%; in assay [10], 50%; in assay [11], 67.1%; in [12] it was 72%; in [13], 54.9%. In addition, the inhibition at 1 µg/mL in assay [14] was 17.4%. Further, in assay [16], the inhibition at 2 µg/mL was found to be 31.9%. Besides, the inhibition at 4 µg/mL in assay [18] worked out at 42.5%. Further, the inhibition at 0.5 µg/mL in [20] worked out at 5.34%. In addition, in assay [21], the inhibition at 6 µg/mL amounted to 65.2%. For the same molecule, in assay [22], the inhibition at 8 µg/mL was 68.6%. In addition, the IC50 in assay [19] turned out to be 4.46 µg/mL (≈ 9.95 µM).

Consider `Cc1[nH]nc2c1C(c1cccc(Oc3ccccc3)c1)C(C#N)=C(N)O2` (centres undefined), for which the “inhibition zone (IZ)” value in assay [1] was determined as 7 mm; in assay [2], 9 mm; in assay [3] it was 9 mm; in assay [4], 11 mm. In addition, the Activity in assay [9] is 17.6%; in assay [10] it was 33.3%; in assay [11] it was 47.9%; in [12], 66.6%; in assay [13], 61.5%. The inhibition at 1 µg/mL in assay [14] was 43.5%. Besides, in assay [15], the inhibition at 5 µg/mL worked out at 83.7%. The inhibition at 0.5 µg/mL in assay [20] came to 20.2%. Also, in assay [23], the inhibition at 0.1 µg/mL worked out at 8.26%. Besides, in assay [24], the inhibition at 0.25 µg/mL is 14%. The inhibition at 2.5 µg/mL in assay [25] came out at 68.6%. In addition, in assay [19], the concentration for half-maximal inhibition (IC50) came out at 1.63 µg/mL (≈ 4.73 µM).

As to `Cc1nn(-c2ccccc2)c2c1C1(C(=O)Nc3ccccc31)C(C#N)=C(N)O2` (centres undefined), the “inhibition zone (IZ)” value came to 14 mm in assay [1], 19 mm in assay [2], 21 mm in assay [3] and 15 mm in [4]. Further, the minimal inhibitory concentration (MIC) came out at 3.12 µg/mL (≈ 8.46 µM) in assay [5], 3.12 µg/mL (≈ 8.46 µM) in assay [6], 3.12 µg/mL (≈ 8.46 µM) in assay [7] and 6.25 µg/mL (≈ 16.9 µM) in [8]. Moreover, the Activity in assay [9] is 23.5%; in assay [10] it was 25%; in assay [11], 46.5%; in assay [12], 68.8%; in assay [13], 47.2%. Also, the inhibition at 1 µg/mL in assay [14] worked out at 19.3%. Also, in assay [15], the inhibition at 5 µg/mL was found to be 26.6%. Also, the inhibition at 10 µg/mL in [26] worked out at 40.3%. Besides, the inhibition at 25 µg/mL in assay [27] turned out to be 64.6%. Further, in assay [28], the inhibition at 50 µg/mL turned out to be 86.5%. Moreover, the half-inhibitory concentration (IC50) in [19] was 16.8 µg/mL (≈ 45.4 µM).
